Tests used:
[1] = target: T1, Transient receptor potential cation channel subfamily V member 1 (Homo sapiens, UniProt Q8NER1); assay: Antagonist activity in capsaicin-induced FLIPR assays in HEK293 cells expressing human TRPV1; format: functional, cell-based
Summary of the method: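 HEK293 cells stably expressing human TRPV1; channel activated with 100 nM capsaicin and block of the calcium influx read on a fluorometric imaging plate reader (FLIPR). IC50 given as mean ± SEM of at least three determinations.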

[2] = target: T1, Transient receptor potential cation channel subfamily V member 1; assay: Antagonist activity in pH 5.5-induced FLIPR assays in HEK293 cells expressing human TRPV1; format: functional, cell-based
Summary of the method: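 Human TRPV1-expressing HEK293 line stimulated by low pH (pH 5.5) as agonist; antagonism measured as inhibition of calcium influx by FLIPR. IC50 reported as mean ± SEM from at least three determinations.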

[3] = Bioavailability in rat at single dose of 30 mg/kg orally; conditions: in vivo, oral
[4] = Clearance value in rat at single dose of 3 mg/kg intravenously; format: ADME, organism-based; set-up: dose 3 mg/kg, route intravenous; conditions: in vivo, iv
Summary of the method: (§1)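 Rat pharmacokinetics: systemic exposure estimated after a single 3 mg/kg intravenous dose and, separately, a single 30 mg/kg oral dose. Parameters derived include Vd, CL, terminal t1/2, Tmax, Cmax and oral bioavailability (F%).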

[5] = Terminal half life value in rat at single dose of 3 mg/kg iv dose; conditions: in vivo
[6] = Time taken for cmax value in rat at single dose of 30 mg/kg oral dose; format: ADME, organism-based; set-up: dose 30 mg/kg, route oral; conditions: in vivo; summary of the method: as §1
[7] = Terminal half life value in rat at single dose of 3 mg/kg intravenously; format: ADME, organism-based; set-up: dose 3 mg/kg, route intravenous; conditions: in vivo, iv; summary of the method: as §1
[8] = Bioavailability in rat (single dose 30 mg/kg p.o.); format: ADME, organism-based; conditions: in vivo, po; summary of the method: as §1
[9] = Cmax value in rat at single dose of 30 mg/kg oral dose; format: ADME, organism-based; set-up: dose 30 mg/kg, route oral; conditions: in vivo; summary of the method: as §1
[10] = Volume distribution in rat at single dose of 3 mg/kg intravenously; format: ADME, organism-based; set-up: dose 3 mg/kg, route intravenous; conditions: in vivo, iv; summary of the method: as §1
[11] = Clearance value in rat at single dose of 3 mg/kg iv dose; conditions: in vivo

T1 sequence (Q8NER1 whole entry): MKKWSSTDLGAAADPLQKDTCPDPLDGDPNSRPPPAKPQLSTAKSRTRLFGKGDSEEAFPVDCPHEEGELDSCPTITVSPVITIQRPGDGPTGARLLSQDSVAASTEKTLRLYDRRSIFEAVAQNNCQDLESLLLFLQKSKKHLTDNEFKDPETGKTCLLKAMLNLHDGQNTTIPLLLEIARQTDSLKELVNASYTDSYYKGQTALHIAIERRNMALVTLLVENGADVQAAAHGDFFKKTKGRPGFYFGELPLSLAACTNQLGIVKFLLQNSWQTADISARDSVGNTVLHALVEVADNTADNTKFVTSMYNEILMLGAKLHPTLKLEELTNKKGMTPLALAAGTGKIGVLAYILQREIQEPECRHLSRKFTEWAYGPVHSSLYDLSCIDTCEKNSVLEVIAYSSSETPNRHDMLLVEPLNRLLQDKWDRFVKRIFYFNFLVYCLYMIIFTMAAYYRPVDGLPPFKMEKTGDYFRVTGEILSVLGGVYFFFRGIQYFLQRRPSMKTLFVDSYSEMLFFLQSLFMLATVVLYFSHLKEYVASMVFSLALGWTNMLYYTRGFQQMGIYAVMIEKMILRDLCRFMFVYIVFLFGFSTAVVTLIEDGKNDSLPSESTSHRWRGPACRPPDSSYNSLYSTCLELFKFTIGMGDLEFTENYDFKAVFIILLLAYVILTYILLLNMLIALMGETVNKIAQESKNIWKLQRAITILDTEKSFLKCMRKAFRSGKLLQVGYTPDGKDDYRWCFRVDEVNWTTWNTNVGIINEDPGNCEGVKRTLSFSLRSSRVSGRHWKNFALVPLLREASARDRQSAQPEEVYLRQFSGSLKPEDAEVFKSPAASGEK

SMILES | IC50 [1] [nM] | IC50 [2] [nM] | other results
C[C@@H]1CN(c2nsnc2Cl)CCN1c1nc2ccc(C(C)(C)C)cc2[nH]1 | 776 | > 10000 | –
C[C@@H]1CN(c2ncccc2Cl)CCN1c1nc2ccc(C(C)(C)C)cc2[nH]1 | 90.4 | 104 | bioavailability [3]: 19.7%; clearance [4]: 134 mL/min/kg; half-life [5]: 36 min; Tmax [6]: 180 min; half-life [7]: 35.4 min; bioavailability [8]: 19.7%; Cmax [9]: 300 ng/mL; Vd [10]: 6.87 L/kg; clearance [11]: 133 mL/min/kg
COc1ccc2nc(N3CCN(c4ncccc4Cl)C[C@H]3C)[nH]c2c1 | 665 | – | –
Cc1cc2nc(N3CCN(c4ncccc4Cl)C[C@H]3C)[nH]c2cc1C | 113 | 10000 | –
C[C@@H]1CN(c2ncccc2Cl)CCN1c1nc2ccc(Cl)cc2[nH]1 | 325 | – | –
C[C@@H]1CN(c2ncccc2C(F)(F)F)CCN1c1nc2ccc(C(C)(C)C)cc2[nH]1 | 32.4 | 1780 | –
C[C@H]1CN(c2ncccc2Cl)CCN1c1nc2ccc(C(C)(C)C)cc2[nH]1 | 948 | 3610 | –
Cc1cccnc1N1CCN(c2nc3ccc(C(C)(C)C)cc3[nH]2)[C@H](C)C1 | – | 597 | –
CC(C)(C)c1ccc2oc(N3CCN(c4ncccc4Cl)CC3)nc2c1 | 2140 | > 10000 | –
Cc1cc2nc(N3CCN(c4ncccc4Cl)C[C@@H]3C)[nH]c2cc1C | 5770 | > 25000 | –
CC(C)(C)c1ccc2nc(N3CCN(c4ncccc4Cl)CC3)[nH]c2c1 | 136 | 1690 | –
C[C@@H]1CN(c2ncccc2Cl)CCN1c1nc2cc(C(C)(C)C)ccc2o1 | – | 1410 | –
Cc1cc2nc(N3CCN(c4ncccc4Cl)CC3)n(C)c2cc1C | 5450 | > 25000 | –
CC(C)(C)c1ccc(NC(=O)N2CCN(c3ncccc3Cl)CC2)cc1 | – | – | bioavailability [8]: 15%

Source: ChEMBL document CHEMBL1144293, “4-(2-Pyridyl)piperazine-1-benzimidazoles as potent TRPV1 antagonists” (Bioorg Med Chem Lett, 2005)
